# Results from ChEMBL document CHEMBL1126098, “Synthesis and SAR of 6-substituted purine derivatives as novel selective positive inotropes” (J Med Chem, 1992).
# The source made the active and inactive calls. The calls are words filed in the database; no cut-off is given here.
# Key:
# [1] = Relative change in CF was determined by calculating the effective concentration that produced a 50% of maximum increase in tension; format: functional, Mustela putorius furo
# Summary of the method: (§1)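 Ferret papillary muscle in Tyrode's solution with timolol (1×10^-7 M); compound given at cumulative serially increasing concentrations, each read at 15 min. EC50 is the concentration giving 50% of that compound's own maximal tension increase. Estimated graphically from mean data, n ≥ 3.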
# Canis familiaris [2] = experiment: Mean arterial blood pressure in dog after administering ca. 1.875 mg/Kg drug intravenously.; format: functional, Canis lupus familiaris; parameters: unit not given beside the values
# Summary of the method: (§2)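 Adult mongrel dogs anesthetized with sodium pentobarbital (45 mg/kg ip) and artificially respired. MAP measured via cannulated femoral artery; HR from cardiotachometer; LV +dP/dtmax via Millar catheter; CF by Walton Brodie strain gauge on right ventricle (baseline tension 100 g). Compound in 10% DMF/saline or HCl salt, infused iv into femoral vein over 5 min per step. Each step given at peak of the prior one; three to four increasing doses. Response expressed as % change from predrug control; n = 1–5 dogs.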
# Canis familiaris [3] = experiment: Effective dose required to produce 50% increase of cardiac force in dog after administering ca. 1.875 mg/Kg drug intravenously; format: functional; details: Canis lupus familiaris, iv; summary of the method: as §2
# [4] = In vitro changes in contractile force (CF) quantitated by determining the maximal increase in isometric tension by using ferret papillary muscle; format: functional, Mustela putorius furo, Muscle tissue
# Summary of the method: (§3)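 Isolated ferret papillary muscle in Tyrode's solution with timolol (1×10^-7 M), equilibrated 2 h. Compound diluted from 1×10^-2 M DMSO stock and added at serially increasing concentrations, up to 10 μM. Isometric tension read 15 min after each addition. Result is maximal increase as % of control tension, from mean of n ≥ 3.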
# Canis familiaris [5] = experiment: Heart rate in dog after administering ca. 1.875 mg/Kg drug intravenously; format: functional, Canis lupus familiaris; summary of the method: as §2
# Canis familiaris [6] = experiment: Cardiac force in dog after administering ca. 1.875 mg/Kg drug intravenously.; format: functional, Canis lupus familiaris; parameters: unit not given beside the values; summary of the method: as §2
# Canis familiaris [7] = species on record: Canis familiaris; experiment: dP/dt max was determined in dog; format: functional, Canis lupus familiaris; parameters: unit not given beside the values; summary of the method: as §2
# Mustela putorius furo = species on record: Mustela putorius furo; experiment: In vitro changes in contractile force (CF) quantitated by determining the maximal increase in isometric tension by using ferret papillary muscle.; format: functional, tissue-based; details: Muscle tissue; summary of the method: as §3
# [8] = Relative change in CF was determined by calculating the effective concentration that produced a 50% of maximum increase in tension.; format: functional, Mustela putorius furo; summary of the method: as §1
# Canis familiaris [9] = experiment: Mean arterial blood pressure determined in dog after administering ca. 1.875 mg/kg drug intra venously; format: functional, Canis lupus familiaris; summary of the method: as §2
# Canis familiaris [10] = experiment: Heart rate determined in dog after administering ca. 1.875 mg/kg drug intra venously; format: functional, Canis lupus familiaris; summary of the method: as §2
# Canis familiaris [11] = experiment: Cardiac force was determined in dog after administering ca. 1.875 mg/kg drug intra venously; format: functional, Canis lupus familiaris; summary of the method: as §2
# [12] = Relative changes in CF was determined by calculating the effective concentration that produced a 50% of maximum increase in tension; format: functional, Mustela putorius furo; summary of the method: as §1
# Canis familiaris [13] = experiment: Dose to produce a 50% increase of CF n dog after administering ca. 1.875 mg/kg drug intra venously; format: functional; details: Canis lupus familiaris; summary of the method: as §2
EC50 [1],EC50 [8],EC50 [12],SMILES,MAP (Canis familiaris [2]),ED50 (Canis familiaris [3]),Max [4],Heart rate (Canis familiaris [5]),Cardiac force (Canis familiaris [6]),dP/dt max (Canis familiaris [7]),Max (Mustela putorius furo),MPA (Canis familiaris [9]),Heart rate (Canis familiaris [10]),Cardiac force (Canis familiaris [11]),ED50 (Canis familiaris [13])
600 nM,–,–,Cn1cnc2c(SCC(O)CN3CCN(C(c4ccc(F)cc4)c4ccc(F)cc4)CC3)ncnc21 (stereo not given),-6,1.9 mg/kg,142%,-2,50,11,–,–,–,–,–
1600 nM,–,–,OC(CSc1[nH]cnc2ncnc1-2)CN1CCN(C(c2ccc(Cl)cc2Cl)c2ccc(Cl)cc2Cl)CC1 (stereo not given),-10,0.9 mg/kg,49%,6,69,47,–,–,–,–,–
–,Not Active,–,OC(COc1[nH]cnc2ncnc1-2)CN1CCN(C(c2ccc(F)cc2)c2ccc(F)cc2)CC1 (stereo not given),4,0.72 mg/kg,–,12,80,58,inactive,–,–,–,–
–,Not Active,–,COc1cc(OC)c(C(=O)OC(CSc2[nH]cnc3ncnc2-3)CN2CCN(C(c3ccc(F)cc3)c3ccc(F)cc3)CC2)c(OC)c1 (stereo not given),0,–,–,3,17,15,inactive,–,–,–,–
1000 nM,–,–,OC(CSc1[nH]cnc2ncnc1-2)CN1CCN(C(c2ccc(C(F)(F)F)cc2)c2ccc(C(F)(F)F)cc2)CC1 (stereo not given),5,–,47%,0,71,47,–,–,–,–,–
–,Not Active,–,OC(CSc1[nH]cnc2ncnc1-2)CN1CCN(C(c2ccccc2)(c2ccccc2)c2ccccc2)CC1 (stereo not given),-14,–,–,4,22,23,inactive,–,–,–,–
–,–,–,Cc1nc(SCC(O)CN2CCN(C(c3ccc(F)cc3)c3ccc(F)cc3)CC2)c2[nH]cnc2n1 (stereo not given),1,–,–,1,23,17,–,–,–,–,–
2100 nM,–,–,CC(=O)OC(CNc1[nH]cnc2ncnc1-2)CN1CCN(C(c2ccc(F)cc2)c2ccc(F)cc2)CC1 (stereo not given),-26,0.27 mg/kg,45%,-12,144,70,–,–,–,–,–
470 nM,–,–,OC(CSc1[nH]cnc2ncnc1-2)CN1CCN(C(c2ccc(Br)cc2)c2ccc(Br)cc2)CC1 (stereo not given),11,0.31 mg/kg,64%,-2,148,108,–,–,–,–,–
700 nM,–,–,CC(=O)OC(CSc1[nH]cnc2ncnc1-2)CN1CCN(C(c2ccc(F)cc2)c2ccc(F)cc2)CC1 (stereo not given),-12,0.3 mg/kg,248%,-4,145,62,–,–,–,–,–
500 nM,–,–,N#Cc1cc2c(OCC(O)CN3CCN(C(c4ccccc4)c4ccccc4)CC3)cccc2[nH]1 (stereo not given),-21,0.43 mg/kg,131%,-12,98,88,–,–,–,–,–
170 nM,–,–,CC(C)(C)C(=O)OC(CSc1[nH]cnc2ncnc1-2)CN1CCN(C(c2ccc(F)cc2)c2ccc(F)cc2)CC1 (stereo not given),-5,–,43%,4,12,24,–,–,–,–,–
–,–,2500 nM,CC(=O)Oc1ccccc1C(=O)OC(CSc1[nH]cnc2ncnc1-2)CN1CCN(C(c2ccc(F)cc2)c2ccc(F)cc2)CC1 (stereo not given),–,–,34%,–,–,34,–,0,1,56,1.6 mg/kg
–,–,–,OC(CSc1[nH]cnc2ncnc1-2)CN1CCN(C(c2ccc(Cl)cc2)c2ccc(Cl)cc2)CC1 (stereo not given),9,0.33 mg/kg,–,-4,151,99,–,–,–,–,–
1100 nM,–,–,OC(CSc1[nH]cnc2ncnc1-2)CN1CCN(C(c2ccccc2)c2ccccc2)CC1 (stereo not given),-12,0.63 mg/kg,249%,-1,86,60,–,–,–,–,–
–,Not Active,–,OC(COc1[nH]cnc2ncnc1-2)CN1CCN(C(c2ccccc2)c2ccccc2)CC1 (stereo not given),4,0.9 mg/kg,–,2,69,37,inactive,–,–,–,–
500 nM,–,–,OC(CNc1[nH]cnc2ncnc1-2)CN1CCN(C(c2ccc(F)cc2)c2ccc(F)cc2)CC1 (stereo not given),-2,0.28 mg/kg,86%,2,154,83,–,–,–,–,–
–,Not Active,–,OC(CSc1[nH]cnc2ncnc1-2)CN1CCN(Cc2ccccc2)CC1 (stereo not given),1,–,–,0,30,34,inactive,–,–,–,–
–,Not Active,–,CN(CC(O)CN1CCN(C(c2ccc(F)cc2)c2ccc(F)cc2)CC1)c1[nH]cnc2ncnc1-2 (stereo not given),4,0.74 mg/kg,–,7,82,66,inactive,–,–,–,–
–,Not Active,–,OC(COc1ncnc2c1ncn2C1CCCCO1)CN1CCN(C(c2ccccc2)c2ccccc2)CC1 (stereo not given),-2,–,–,0,24,13,inactive,–,–,–,–
–,Not Active,–,OC(COc1ncnc2c1ncn2C1CCCCO1)CN1CCN(C(c2ccc(F)cc2)c2ccc(F)cc2)CC1 (stereo not given),-5,–,–,9,34,38,inactive,–,–,–,–
500 nM,–,–,COc1ccc(C(c2ccc(OC)cc2)N2CCN(CC(O)CSc3[nH]cnc4ncnc3-4)CC2)cc1 (stereo not given),-7,–,98%,-2,45,18,–,–,–,–,–
–,Not Active,–,Fc1ccc(C(c2ccc(F)cc2)N2CCN(CCCSc3[nH]cnc4ncnc3-4)CC2)cc1,-6,1.3 mg/kg,–,2,38,17,inactive,–,–,–,–
–,Not Active,–,CCN(CC(O)CN1CCN(C(c2ccc(F)cc2)c2ccc(F)cc2)CC1)c1[nH]cnc2ncnc1-2 (stereo not given),5,–,–,2,13,16,inactive,–,–,–,–
300 nM,–,–,OC(CSc1ncnc2[nH]cnc12)CN1CCN(C(c2ccc(F)cc2)c2ccc(F)cc2)CC1 (stereo not given) [CARSATRIN],-5,0.15 mg/kg,189%,0,224,150,–,–,–,–,–
3400 nM,–,–,OC(CSc1[nH]cnc2ncnc1-2)CN1CCN(C(c2cccc(C(F)(F)F)c2)c2cccc(C(F)(F)F)c2)CC1 (stereo not given),8,1.1 mg/kg,106%,-6,68,46,–,–,–,–,–
440 nM,–,–,OC(CSc1[nH]cnc2ncnc1-2)CN1CCN(C(c2ccccc2)c2ccc(Cl)cc2)CC1 (stereo not given),2,0.49 mg/kg,242%,-4,100,75,–,–,–,–,–
–,Not Active,–,OC(CSc1ncnc2c1ncn2-c1ccccc1)CN1CCN(C(c2ccc(F)cc2)c2ccc(F)cc2)CC1 (stereo not given),-3,–,–,4,12,5,inactive,–,–,–,–
1900 nM,–,–,Nc1nc(SCC(O)CN2CCN(C(c3ccc(F)cc3)c3ccc(F)cc3)CC2)c2[nH]cnc2n1 (stereo not given),-9,0.85 mg/kg,74%,12,74,38,–,–,–,–,–

SMILES,EC50 [1],EC50 [8],EC50 [12],MAP (Canis familiaris [2]),ED50 (Canis familiaris [3]),Max [4],Heart rate (Canis familiaris [5]),Cardiac force (Canis familiaris [6]),dP/dt max (Canis familiaris [7]),Max (Mustela putorius furo),MPA (Canis familiaris [9]),Heart rate (Canis familiaris [10]),Cardiac force (Canis familiaris [11]),ED50 (Canis familiaris [13])
O=S(=O)(O)OC(CSc1[nH]cnc2ncnc1-2)CN1CCN(C(c2ccc(F)cc2)c2ccc(F)cc2)CC1 (stereo not given),390 nM,–,–,6,0.26 mg/kg,57%,6,159,110,–,–,–,–,–
